Common to all, as to format: functional
Test [1] has as its system Candida albicans. In words: Antifungal activity against Candida albicans Y0109 by micro-broth dilution method. In short, it runs like this: (§1)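 MIC80 determined by broth microdilution following NCCLS methods. C. albicans SC5314 and Y0109 and C. neoformans BLS108 served as quality-control strains and were included in every assay. Fluconazole, itraconazole, voriconazole and amphotericin B were run as positive controls.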
(In general: Dilution methods test growth across graded concentrations, often in twofold steps.)

Test [2] relates to Candida albicans. Nature of the test: Antifungal activity against Candida albicans SC5314 by micro-broth dilution method. In short, it runs like this:
as §1

A further test deals with Candida tropicalis. Nature of the test: Antifungal activity against Candida tropicalis by micro-broth dilution method. The method, boiled down:
as §1

In another test the test system is Trichophyton rubrum. In words: Antifungal activity against Trichophyton rubrum by micro-broth dilution method. The method, boiled down: as §1
The next test deals with Aspergillus fumigatus. Nature of the test: Antifungal activity against Aspergillus fumigatus by micro-broth dilution method. In short, it runs like this: as §1
A further test has as its system Candida parapsilosis. Nature of the test: Antifungal activity against Candida parapsilosis by micro-broth dilution method. As to conditions: Lodderomyces parapsilosis. In short, it runs like this:
as §1

For a further test, the system named is Cryptococcus neoformans. In words: Antifungal activity against Cryptococcus neoformans BLS108 by micro-broth dilution method. In short, it runs like this: as §1
Another test deals with Kluyveromyces marxianus. In words: Antifungal activity against Candida kefyr by micro-broth dilution method.

Molecules are shown by their SMILES. ≈ marks a conversion by molar mass, not a printed value. Bounds are passed on as bounds.

On to `O=C(Nc1ccc(-n2cnn(CC(O)(Cn3cncn3)c3ccc(F)cc3F)c2=O)cc1)c1ccc(Cl)cc1Cl` (single isomer, unassigned), for which the MIC80 with Candida albicans [1] is 0.0625 µg/mL (≈ 0.107 µM); in the test on Candida albicans [2], 0.0625 µg/mL (≈ 0.107 µM); against Candida tropicalis, 0.25 µg/mL (≈ 0.426 µM); against Trichophyton rubrum it was over 64 µg/mL; against Aspergillus fumigatus, over 64 µg/mL; in the test on Candida parapsilosis, 0.0156 µg/mL (≈ 0.0266 µM). For the same molecule, the MIC80 in the test on Cryptococcus neoformans is over 64 µg/mL; against Kluyveromyces marxianus, 4 µg/mL (≈ 6.82 µM).
Take `COc1ccc(OC)c(/C=C/C(=O)Nc2ccc(-n3cnn(CC(O)(Cn4cncn4)c4ccc(F)cc4F)c3=O)cc2)c1` (single isomer, unassigned): the MIC80 in the test on Candida albicans [1] is 16 µg/mL (≈ 26.5 µM); with Candida albicans [2] it was 1 µg/mL (≈ 1.66 µM); against Candida tropicalis it was over 64 µg/mL; against Trichophyton rubrum, over 64 µg/mL; in the test on Aspergillus fumigatus, over 64 µg/mL; in the test on Candida parapsilosis, 1 µg/mL (≈ 1.66 µM). Moreover, the MIC80 with Cryptococcus neoformans and with Kluyveromyces marxianus was over 64 µg/mL throughout.
`CC(C)(C)c1ccc(C(=O)Nc2ccc(-n3cnn(CC(O)(Cn4cncn4)c4ccc(F)cc4F)c3=O)cc2)cc1` (single isomer, unassigned): the MIC80 against Candida albicans [1] is 1 µg/mL (≈ 1.74 µM); with Candida albicans [2], 0.0625 µg/mL (≈ 0.109 µM); in the test with Candida tropicalis, 0.25 µg/mL (≈ 0.436 µM); against Trichophyton rubrum, 4 µg/mL (≈ 6.97 µM); in the test on Aspergillus fumigatus, over 64 µg/mL; against Candida parapsilosis, 0.0625 µg/mL (≈ 0.109 µM). Besides, the MIC80 with Cryptococcus neoformans was 64 µg/mL (≈ 112 µM); in the test on Kluyveromyces marxianus, over 64 µg/mL.

By MIC80 is commonly meant an inhibitory concentration at the 80% level, which refers to growth in some studies and to a panel of isolates in others.
